eIF4H inh – human eIF4H binding inhibitors, primary screen, translation initiation inhibitor project, biochemical, uHTS, fluorescence polarization | eIF4H fluorescence polarization binding assay | inhibition, % at 35 µM | 290,000 tested, 0.94% active | AID 2012, 2009 | Eukaryotic translation initiation factor 4H (Homo sapiens), Q15056;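 further: calls also rest on retests at 20 µM and on dose response follow-up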
PABP polyA inh – PABP poly(A) RNA binding inhibitors, primary screen, biochemical, fluorescence polarization, uHTS; Polyadenylate-binding protein 1 (Homo sapiens), P11940; calls only at 35 µM; 290,000 tested, 1% active; AID 2014, 2009;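 further: calls also rest on retests at 20 µM and on dose response follow-up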
Target sequence (P11940 whole entry, looked up): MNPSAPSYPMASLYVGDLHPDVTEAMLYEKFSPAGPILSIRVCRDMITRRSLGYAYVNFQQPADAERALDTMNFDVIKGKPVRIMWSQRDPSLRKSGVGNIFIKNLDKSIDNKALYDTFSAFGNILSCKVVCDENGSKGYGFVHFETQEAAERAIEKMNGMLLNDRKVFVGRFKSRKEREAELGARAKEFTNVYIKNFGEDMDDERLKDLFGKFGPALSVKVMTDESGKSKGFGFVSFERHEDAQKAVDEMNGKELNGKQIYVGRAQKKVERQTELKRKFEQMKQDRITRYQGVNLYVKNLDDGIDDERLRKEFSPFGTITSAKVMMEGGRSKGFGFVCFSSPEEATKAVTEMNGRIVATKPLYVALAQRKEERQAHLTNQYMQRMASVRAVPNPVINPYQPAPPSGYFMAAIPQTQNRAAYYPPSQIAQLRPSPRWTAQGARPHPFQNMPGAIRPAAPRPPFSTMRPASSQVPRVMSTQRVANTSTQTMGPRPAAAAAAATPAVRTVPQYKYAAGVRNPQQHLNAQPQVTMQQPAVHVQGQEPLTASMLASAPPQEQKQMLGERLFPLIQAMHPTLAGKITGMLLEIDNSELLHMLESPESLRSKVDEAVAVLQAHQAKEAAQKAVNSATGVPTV
VIM-2 inhibitor – VIM-2 metallo-beta-lactamase inhibitors, primary screen, biochemical, epi-absorbance readout, Pseudomonas aeruginosa enzyme. purified VIM-2, nitrocefin hydrolysis, epi-absorbance fluorescence. 290,000 tested, 0.89% active. AID 1527, 2009. inhibition, % at 5.6 µM;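 active means inhibition above the mean of all tested compounds plus 3 SD, cutoff set per screening run, cut at about 7.5% in these data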;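 further: red hydrolysis product quenches plate fluorescence so inhibitors raise well fluorescence; 0% = enzyme with DMSO and 100% = DMSO without enzyme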
MLLE-PAM2 inh – inhibitors of PABP1 MLLE–PAM2 peptide binding, primary screen, biochemical, fluorescence polarization, FITC-PAM2, GST-MLLE; Polyadenylate-binding protein 1 (Homo sapiens), P11940; inhibition, % at 20 µM; 360,000 tested, 0.36% active; AID 588489, 2011; in the data active means inhibition above about 35%, passing the limit was not always enough;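 further: plate controls were DMSO wells with GST-MLLE for no effect and wells lacking GST-MLLE protein for full effect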
IMP-1 inhibitor – IMP-1 metallo-beta-lactamase inhibitors, primary screen, biochemical, epi-absorbance readout, Pseudomonas aeruginosa enzyme | metallo-beta-lactamase IMP-1 (Pseudomonas aeruginosa) | purified IMP-1, nitrocefin hydrolysis, epi-absorbance fluorescence | inhibition, % at 5.6 µM | 290,000 tested, 0.45% active;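 active means inhibition above the mean plus 3 SD of all compounds in the same screening run, cut at about 4.5% in these data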;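 further: 0% = IMP-1 with DMSO and 100% = DMSO wells lacking enzyme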
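System: Purified IMP-1 | Read-out basis: Percent enzyme inhibition | Controls: IMP-1 with DMSO as 0%, enzyme-free DMSO as 100% | Replicates: One well per compound | Doses: 5.6 µM nominal single concentration | Detection: Epi-absorbance fluorescence, 480 nm excitation, 530 nm emission | Incubation: 25 °C, 15 min preincubation, 25 min reaction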
An asterisk follows results filed as active; i = inactive; ? = inconclusive; . = not tested or not shown; + = active, no number. Compounds with a hit are over-represented: about 2.2% of the library has one in this group of screens. Unless noted, how the calls were made is not given here.

SMILES | eIF4H inh | PABP polyA inh | VIM-2 inhibitor | MLLE-PAM2 inh | IMP-1 inhibitor
Cc1ccc(S(=O)(=O)/N=C2/C=C(C3C(=O)CC(C)(C)CC3=O)C(=O)c3ccccc32)cc1 | 6 | i | 7 | 44* | -4
Cc1cccc(NC(=O)c2cccc(S(=O)(=O)N3CCc4ccccc4C3)c2)n1 | . | . | . | 4 | .
COc1ccc(C2Nc3cccc4cccc(c34)N2)cc1 | 43 | i | -1 | -5 | -1
CCCCc1nnc(NC(=O)c2ccc(OCc3c(C)noc3C)cc2)s1 | . | . | . | 4 | .
CN(C)Cc1cc(O)c(CN(C)C)cc1O | 80 | i | -1 | 79* | -1
NC(=O)N/N=C/c1sc(=O)n(-c2ccccc2)c1Cl | 10 | i | -3 | -105 | -2
CCOC(=O)C1CCN(Cc2nc3ccc([N+](=O)[O-])cc3c(=O)n2-c2ccc(OC)cc2OC)CC1 | 9 | i | -1 | -17 | -3
CCC1CCCCN1C(=O)NC(=O)c1ccccc1 (stereo not drawn) | 7 | i | -2 | 6 | -2
O=S(=O)(O)c1cc(O)c2cc(Nc3ccccc3)ccc2c1 | . | . | . | 46.4* | .
O=C(Nc1ccc(S(=O)(=O)Nc2nccs2)cc1)c1ccc(F)c(S(=O)(=O)N2CCOCC2)c1 | 52* | i | -1 | -54 | -2
COc1cc(OC)c(C2Nc3cccc4cccc(c34)N2)c(OC)c1 | 70* | + | 0 | 19 | -4
O=C(Cc1ccc(Cl)cc1)NCC(=O)N1CCC2(CC1)NCCc1[nH]cnc12 | . | . | . | -2 | .
CC(O)c1nc2ccccc2n1CCOc1ccccc1 (stereo not drawn) | -1 | i | -2 | 1 | -6
O=C(N/N=C/c1sc(=O)n(-c2ccccc2)c1Cl)c1ccccc1 | 65* | + | -2 | -148 | -2
CCOC(=O)c1c(NC(=O)CSc2ncn[nH]2)sc(C(=O)NC)c1C | -4 | i | 10.0* | -69 | -1
CCOc1cc(C2Nc3cccc4cccc(c34)N2)ccc1O | 47 | i | -4 | 6 | -3
O=C(OCC(O)C1OC(c2ccccc2)OC(COC(=O)c2ccccc2)C1O)c1ccccc1 (stereo not drawn) | . | . | . | 0 | .
O=C(N/N=C/c1ccc([N+](=O)[O-])o1)c1cc2c(ccc3ccccc32)o1 | 76 | + | -2 | -5 | -2
CC(=O)N1CCN(c2cc(N3CCc4ccccc4C3)c(F)cc2[N+](=O)[O-])CC1 | 0 | i | 0 | -6 | -3
O=C(N/N=C\c1ccc([N+](=O)[O-])o1)c1cncc(Br)c1 | 71* | + | -2 | -2 | -3
O=C(O)c1cc(-n2nnnc2SCc2ccccc2F)ccc1Cl | 1 | i | 10* | 4 | -2
CCC/C(=N\NC(=O)c1cccc(C)c1)c1ccccc1 | -12 | i | -3 | 10 | -2
O=C(N/N=C/c1ccc(-c2ccccc2[N+](=O)[O-])o1)c1cncc(Br)c1 | 10 | i | -3 | 19 | 1
Cc1cccc2cc(C#N)c(NCCNC(=O)c3ccccc3)nc12 | . | . | . | 18 | .
CCOc1ccc(C2Nc3cccc4cccc(c34)N2)cc1OC | 103* | + | -3 | -11 | -4
SMILES | eIF4H inh | PABP polyA inh | VIM-2 inhibitor | MLLE-PAM2 inh | IMP-1 inhibitor
O=C(CC12CC3CC(CC(C3)C1)C2)Nc1c(F)cccc1F | 5 | i | -3 | 13 | -2
O=C1NC(=O)c2cc(Br)cc3cccc1c23 | 9 | i | 1 | 2 | -2
O=C(CNC(=O)Cc1cccc2ccccc12)NCc1ccc(F)cc1 | 6 | i | 0 | 3 | -3
O=C(NN=Cc1ccc(F)cc1)c1ccccc1NS(=O)(=O)c1cccs1 | . | . | . | 3 | .
CC(O)c1nc2ccccc2n1CCCCOc1ccccc1 (stereo not drawn) | -8 | i | 6 | 1 | 38*
CCOC(=O)c1c(NC(=O)CN2C(=O)CN(C)C2=O)sc(C)c1C | -4 | i | 3 | -4 | 11*
Cc1nn2c3c(cnc2c1-c1ccccc1)C(=O)CC(C)C3 (stereo not drawn) | . | . | -1 | . | -3
O=C(N/N=C/c1ccc([N+](=O)[O-])o1)c1ccccc1NS(=O)(=O)c1cccs1 | 76 | + | -4 | -2 | -10
Cc1ccc(/C=N/NC(=O)c2cc3c(ccc4ccccc43)o2)o1 | -6 | i | -5 | -1 | -2
Cc1ccc(NS(=O)(=O)c2cc3c4c(cccc4c2)C(=O)NC3=O)cc1C | 57 | + | 0 | 0 | -1
N#CC1=C(N)C(C#N)(C#N)C(c2cccnc2)C2CN(C(=O)OCc3ccccc3)CC=C12 (stereo not drawn) | 66* | i | -3 | 21 | -1
COc1ccc(C(=O)OCC(=O)c2ccc[nH]2)cc1 | . | . | . | 12 | .
CCC(C)Cn1c(C(C)O)nc2ccccc21 (stereo not drawn) | + | i | -2 | -4 | -2
CCC(C)Cn1c(C(C)C)nc2ccccc21 (stereo not drawn) | -4 | i | -1 | 6 | -3
Cc1nn2c3c(cnc2c1-c1ccc(Cl)cc1)C(=O)CC(c1ccco1)C3 (stereo not drawn) | 61* | + | . | -2 | .
C/C(=N\NC(=S)Nc1cccc(C)c1)c1cc2ccccc2o1 | 7 | i | -1 | 43* | -1
CN(C)Cc1cc(C(C)(C)C)cc(C(C)(C)C)c1O | -5 | i | -1 | -14 | -3
O=C(Nc1ccc(S(=O)(=O)Nc2nccs2)cc1)c1ccncc1 | . | . | . | 8 | .
O=C(N/N=C/c1ccc([N+](=O)[O-])o1)c1cc2ccccc2o1 | 70* | + | -2 | -11 | -4
CCOc1ccc(-c2csc(/C(C#N)=C\c3ccc(O)c([N+](=O)[O-])c3)n2)cc1 | 58* | i | -4 | -25 | -1
CC(=O)Oc1ccc(/C=N\NC(=O)c2cc3c(ccc4ccccc43)o2)cc1 | 12 | i | -2 | -7 | 4.9*
COc1ccc(-n2c(CN3CCC(C(N)=O)CC3)nc3ccc([N+](=O)[O-])cc3c2=O)c(OC)c1 | + | i | -1 | 1 | -1
CCCN(Cc1nnc(-c2cccs2)o1)C(=O)CN1C(=O)NC2(CCC(C)CC2)C1=O (stereo not drawn) | . | . | . | 1 | .
CCCCc1ccc(-c2csc(/C(C#N)=C\c3ccc(C)o3)n2)cc1 | 26 | i | -6 | -69 | -2
COC(=O)CNC(=O)CN1c2cccc3cccc(c23)S1(=O)=O | ? | + | -1 | -7 | -1
Cc1ccc(S(=O)(=O)/N=C2\C=C(NS(=O)(=O)c3ccccc3)C(=O)c3ccccc32)cc1 | . | . | . | 6 | .
O=C(Nc1ccc(S(=O)(=O)Nc2nccs2)cc1)c1ccc(=O)[nH]c1 | 73 | + | 1 | -46 | -1

From PubChem
